Measurements: ChEMBL document CHEMBL3414544, “PAINS in the assay: chemical mechanisms of assay interference and promiscuous enzymatic inhibition observed during a sulfhydryl-scavenging HTS” (J Med Chem, 2015)
Active and inactive are the calls of the source. Unless noted, the calls are words filed in the database; no cut-off is given here.

Key:
[1] = target: T1, Histone acetyltransferase RTT109 (Saccharomyces cerevisiae (strain ATCC 204508 / S288c) (Baker's yeast), UniProt Q07794); test: Inhibition of Vps75-stimulated recombinant Saccharomyces cerevisiae histone acetyltransferase Rtt109 using Asf1-dH3-H4 as substrate assessed as coenzyme A production after 45 mins by CPM based HTS assay; settings: read-out: IC50
T1 sequence (Q07794 whole entry): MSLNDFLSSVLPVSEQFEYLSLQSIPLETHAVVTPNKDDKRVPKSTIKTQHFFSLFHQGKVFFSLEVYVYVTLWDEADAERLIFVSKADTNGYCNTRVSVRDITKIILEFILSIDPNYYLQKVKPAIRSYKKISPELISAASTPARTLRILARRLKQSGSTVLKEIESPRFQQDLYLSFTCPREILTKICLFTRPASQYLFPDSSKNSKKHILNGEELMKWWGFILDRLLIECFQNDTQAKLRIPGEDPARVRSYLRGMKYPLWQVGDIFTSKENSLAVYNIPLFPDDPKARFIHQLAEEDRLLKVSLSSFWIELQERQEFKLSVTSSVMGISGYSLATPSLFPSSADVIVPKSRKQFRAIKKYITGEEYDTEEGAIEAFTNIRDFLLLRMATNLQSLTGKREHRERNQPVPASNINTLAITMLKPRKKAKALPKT
Procedure, shortened: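 Recombinant Rtt109–Vps75 at 50 nM, with Asf1–dH3–H4 as substrate and acetyl-CoA as acetyl donor. Buffer contained freshly prepared 0.01% Triton X-100. The CoA product was detected by fluorescence of its CPM adduct. Plates had Z′ ≥0.5. IC50 came from a four-parameter variable-slope fit.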

[2] = target: T2, Histone acetyltransferase RTT109 (Saccharomyces cerevisiae (strain ATCC 204508 / S288c) (Baker's yeast)) (UniProt Q07794); test: Inhibition of Vps75-stimulated recombinant Saccharomyces cerevisiae histone acetyltransferase Rtt109 assessed as H3K27 acetylated product at […] after 45 mins by Slot bolt inhibiton assay
T2 sequence (whole entry): T1 sequence (Q07794 whole entry)

[3] = Fluorescence quenching in HTS buffer with 20 uM 7-diethylamino-3-(4'-maleimidyl-phenyl)-4-methylcoumarin assessed as fluorescence signal reduction at 10 uM after 10 mins; assay type: physicochemical
[4] = Chemical stability of the compound in HTS buffer assessed as GSH adduct formation by UPLC-MS analysis; assay type: physicochemical
Procedure, shortened: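 Compound (typically 0.5 mM final) incubated in HTS buffer (pH 8.0) for 5, 15 or 30 min, then reduced glutathione added (2 equiv per 1 equiv compound); aliquots analysed by UPLC–MS (BEH C18 column, ELS and 254 nm traces) 5 min after GSH addition, and the same sample re-analysed 15 min later. HTS-like conditions but 5% DMSO, no detergent.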

[5] = target: T3, Lupus La protein (Homo sapiens) (UniProt P05455); test: Induction of thiol reactivity with La protein (unknown origin) using […] assessed as protein reactivity by ALARM NMR in presence of 20 mM DTT
T3 sequence (whole entry): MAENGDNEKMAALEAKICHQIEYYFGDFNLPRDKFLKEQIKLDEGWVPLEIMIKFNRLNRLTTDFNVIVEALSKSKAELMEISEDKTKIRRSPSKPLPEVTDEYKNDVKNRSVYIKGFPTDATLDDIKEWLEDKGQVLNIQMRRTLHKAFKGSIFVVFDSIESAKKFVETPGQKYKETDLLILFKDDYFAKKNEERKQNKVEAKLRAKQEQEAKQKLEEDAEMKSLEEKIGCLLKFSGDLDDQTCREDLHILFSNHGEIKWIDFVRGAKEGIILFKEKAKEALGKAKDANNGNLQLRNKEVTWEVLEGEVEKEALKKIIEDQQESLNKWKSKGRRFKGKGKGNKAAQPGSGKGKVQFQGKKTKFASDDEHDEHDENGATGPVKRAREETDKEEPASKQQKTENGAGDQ
Procedure, shortened: (§1)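 ALARM NMR with recombinant La antigen expressed in E. coli Rosetta, 15N-labelled and 13C-labelled at Leu/Ile δ-methyl and Val γ-methyl groups; protein pre-reduced with 20 mM DTT then dialysed DTT-free under N2.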

[6] = target: T3, Lupus La protein (Homo sapiens); test: Induction of thiol reactivity with La protein (unknown origin) using […] assessed as protein reactivity by ALARM NMR; procedure, shortened: as §1
[7] = target: Histone acetyltransferase GCN5 (Saccharomyces cerevisiae S288c) (UniProt Q03330); test: Inhibition of yeast histone acetyltransferase Gcn5-Ada2-Ada3 complex using tetramer and [3H]-acetyl-CoA assessed as acetate incorporation […] by liquid scintillation counting in presence of 1 mM DTT
Histone acetyltransferase GCN5 (Saccharomyces cerevisiae S288c), sequence (Q03330 whole entry): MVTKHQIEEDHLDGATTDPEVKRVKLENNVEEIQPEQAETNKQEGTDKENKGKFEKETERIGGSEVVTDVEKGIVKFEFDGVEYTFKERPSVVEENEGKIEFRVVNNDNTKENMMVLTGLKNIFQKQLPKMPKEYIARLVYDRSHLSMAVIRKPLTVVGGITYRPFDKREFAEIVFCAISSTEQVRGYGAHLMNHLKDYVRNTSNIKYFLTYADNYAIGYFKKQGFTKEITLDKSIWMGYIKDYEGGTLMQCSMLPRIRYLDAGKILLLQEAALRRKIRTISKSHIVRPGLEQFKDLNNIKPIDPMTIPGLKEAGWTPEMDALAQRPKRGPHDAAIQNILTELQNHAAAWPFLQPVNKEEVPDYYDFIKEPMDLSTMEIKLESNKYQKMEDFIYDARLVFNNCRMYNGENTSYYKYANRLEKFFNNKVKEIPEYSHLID

[8] = target: T4, Histone acetyltransferase p300 (Homo sapiens, UniProt Q09472); test: Inhibition of recombinant histone acetyltransferase p300 (unknown origin) using dH3-H4 tetramer and [3H]-acetyl-CoA assessed as acetate incorporation after 5 mins by liquid scintillation counting in presence of 1 mM DTT
T4 sequence (Q09472 whole entry): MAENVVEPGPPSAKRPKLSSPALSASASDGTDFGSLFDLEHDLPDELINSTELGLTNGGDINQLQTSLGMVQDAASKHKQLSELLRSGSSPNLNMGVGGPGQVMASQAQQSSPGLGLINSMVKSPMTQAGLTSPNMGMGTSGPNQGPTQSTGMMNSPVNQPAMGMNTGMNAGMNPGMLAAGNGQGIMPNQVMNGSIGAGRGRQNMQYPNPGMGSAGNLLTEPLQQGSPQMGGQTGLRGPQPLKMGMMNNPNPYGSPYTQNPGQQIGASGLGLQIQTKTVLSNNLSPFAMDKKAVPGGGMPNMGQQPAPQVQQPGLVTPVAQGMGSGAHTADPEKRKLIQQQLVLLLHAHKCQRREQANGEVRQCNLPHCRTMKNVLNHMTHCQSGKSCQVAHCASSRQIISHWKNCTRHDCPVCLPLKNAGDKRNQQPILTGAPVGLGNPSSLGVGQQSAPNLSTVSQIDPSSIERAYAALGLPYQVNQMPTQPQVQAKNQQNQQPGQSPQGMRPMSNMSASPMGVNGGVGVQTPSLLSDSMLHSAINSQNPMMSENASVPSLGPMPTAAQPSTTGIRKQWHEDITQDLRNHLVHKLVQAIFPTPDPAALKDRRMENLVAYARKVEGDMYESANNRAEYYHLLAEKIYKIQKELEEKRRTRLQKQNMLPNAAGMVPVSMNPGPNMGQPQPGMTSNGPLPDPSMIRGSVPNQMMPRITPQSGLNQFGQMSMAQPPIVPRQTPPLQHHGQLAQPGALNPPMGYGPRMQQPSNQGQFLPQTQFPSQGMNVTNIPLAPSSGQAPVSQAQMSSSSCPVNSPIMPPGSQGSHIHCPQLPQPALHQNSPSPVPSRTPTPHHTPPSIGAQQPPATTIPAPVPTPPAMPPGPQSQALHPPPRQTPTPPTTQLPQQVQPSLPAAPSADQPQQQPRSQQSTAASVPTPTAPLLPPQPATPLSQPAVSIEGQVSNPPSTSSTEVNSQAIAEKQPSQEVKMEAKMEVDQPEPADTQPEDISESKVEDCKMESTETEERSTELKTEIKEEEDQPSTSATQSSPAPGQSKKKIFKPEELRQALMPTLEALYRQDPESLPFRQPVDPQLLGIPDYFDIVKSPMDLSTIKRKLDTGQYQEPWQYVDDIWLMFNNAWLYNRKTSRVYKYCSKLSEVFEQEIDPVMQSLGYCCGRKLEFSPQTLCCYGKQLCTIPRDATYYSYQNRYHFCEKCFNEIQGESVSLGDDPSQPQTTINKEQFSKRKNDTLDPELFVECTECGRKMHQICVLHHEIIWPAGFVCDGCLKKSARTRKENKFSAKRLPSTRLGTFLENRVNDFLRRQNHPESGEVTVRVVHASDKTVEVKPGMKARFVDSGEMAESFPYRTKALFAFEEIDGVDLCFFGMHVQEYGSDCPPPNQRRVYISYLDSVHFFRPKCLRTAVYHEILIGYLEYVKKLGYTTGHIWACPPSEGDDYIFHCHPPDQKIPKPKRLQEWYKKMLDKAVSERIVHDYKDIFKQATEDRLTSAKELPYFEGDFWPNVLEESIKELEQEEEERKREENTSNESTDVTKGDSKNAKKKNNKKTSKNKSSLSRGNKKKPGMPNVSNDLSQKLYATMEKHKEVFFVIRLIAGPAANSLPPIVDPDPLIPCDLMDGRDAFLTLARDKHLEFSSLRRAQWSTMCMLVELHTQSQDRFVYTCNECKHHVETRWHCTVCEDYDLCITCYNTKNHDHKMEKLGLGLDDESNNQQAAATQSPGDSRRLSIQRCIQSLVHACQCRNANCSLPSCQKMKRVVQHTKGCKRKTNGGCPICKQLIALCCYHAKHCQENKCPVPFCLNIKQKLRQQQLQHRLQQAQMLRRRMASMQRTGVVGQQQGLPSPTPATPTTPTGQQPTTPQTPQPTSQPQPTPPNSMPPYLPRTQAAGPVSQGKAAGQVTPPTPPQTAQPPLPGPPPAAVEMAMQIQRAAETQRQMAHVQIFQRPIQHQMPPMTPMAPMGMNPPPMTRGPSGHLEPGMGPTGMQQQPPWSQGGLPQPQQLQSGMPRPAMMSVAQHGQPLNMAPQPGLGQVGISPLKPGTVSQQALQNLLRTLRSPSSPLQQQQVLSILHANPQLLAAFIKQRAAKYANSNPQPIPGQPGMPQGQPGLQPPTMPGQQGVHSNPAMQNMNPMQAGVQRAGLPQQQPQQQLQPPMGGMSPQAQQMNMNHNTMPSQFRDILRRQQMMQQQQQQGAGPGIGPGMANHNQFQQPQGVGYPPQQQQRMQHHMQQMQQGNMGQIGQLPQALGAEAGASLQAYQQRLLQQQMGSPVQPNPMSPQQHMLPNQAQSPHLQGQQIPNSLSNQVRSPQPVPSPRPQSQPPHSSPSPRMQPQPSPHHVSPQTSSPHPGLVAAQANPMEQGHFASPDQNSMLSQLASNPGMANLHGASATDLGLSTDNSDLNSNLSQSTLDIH

[9] = Fluorescence quenching in HTS buffer with […] CoA assessed as fluorescence signal reduction at 10 uM after 10 mins; assay type: physicochemical
[10] = target: T2, Histone acetyltransferase RTT109 (Saccharomyces cerevisiae (strain ATCC 204508 / S288c) (Baker's yeast)); test: Inhibition of Vps75-stimulated recombinant Saccharomyces cerevisiae histone acetyltransferase Rtt109 assessed as H3K56 acetylated product at […] after 45 mins by Slot bolt inhibiton assay
[11] = target: T4, Histone acetyltransferase p300; test: Inhibition of recombinant histone acetyltransferase p300 (unknown origin) using dH3-H4 tetramer and [3H]-acetyl-CoA assessed as acetate incorporation […] by liquid scintillation counting; settings: read-out: IC50
[12] = target: Histone acetyltransferase GCN5 (Saccharomyces cerevisiae S288c, UniProt Q03330); test: Inhibition of yeast histone acetyltransferase Gcn5-Ada2-Ada3 complex using tetramer and [3H]-acetyl-CoA assessed as acetate incorporation after 30 mins by liquid scintillation counting; settings: read-out: IC50
Histone acetyltransferase GCN5, sequence (Q03330 whole entry): as the sequence (Q03330 whole entry) above

[13] = Fluorescence quenching assessed as fluorescence signal reduction at 10 uM after 10 mins; assay type: physicochemical
Procedure, shortened: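 CPM (20 μM final) and CoA (5 μM final) reacted to completion in assay buffer (stable plateau, usually ~5 min); adduct solution added to wells preplated with compound; shaken 5 min, equilibrated 5 min at room temperature; fluorescence intensity read as percent signal reduction versus DMSO controls. Flagged as quencher at >20% signal reduction at 10 μM final compound.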

[14] = Fluorescence quenching in HTS buffer assessed as fluorescence signal reduction at 10 uM after 10 mins; assay type: physicochemical
[15] = target: T2, Histone acetyltransferase RTT109 (Saccharomyces cerevisiae (strain ATCC 204508 / S288c) (Baker's yeast)); test: Inhibition of Vps75-stimulated recombinant Saccharomyces cerevisiae histone acetyltransferase Rtt109 using [3H]-acetyl-CoA assessed as acetate incorporation […] by liquid scintillation counting in presence of 1 mM DTT
[16] = target: T1, Histone acetyltransferase RTT109; test: Inhibition of Vps75-stimulated recombinant Saccharomyces cerevisiae histone acetyltransferase Rtt109 using [3H]-acetyl-CoA assessed as acetate incorporation after 30 mins by liquid scintillation counting; settings: read-out: IC50

| Compound | IC50 [1] [µM] | Activity [2] | Activity [3] | Stability [4] | Activity [5] | Activity [6] | Activity [7] | Activity [8] | Activity [9] | Activity [10] | IC50 [11] [µM] | IC50 [12] [µM] | Activity [13] | Activity [14] | Activity [15] | IC50 [16] [µM] |
| --- | --- | --- | --- | --- | --- | --- | --- | --- | --- | --- | --- | --- | --- | --- | --- | --- |
| O=[N+]([O-])c1cc(Br)c2nsnc2c1Sc1ncnc2[nH]cnc12 | 2.8 | Active | Not Active | Unstable | inactive | Active | Active | Active | Not Active | Active | 2.2 | 4.6 | Not Active | Not Active | Active | 3.9 |
| O=C(O)c1ccc(-n2nnnc2SC2=CS(=O)(=O)c3ccccc32)cc1 | 8.8 | Active | Not Active | Unstable | inactive | Active | Active | Active | Not Active | Active | 7.5 | 11 | Not Active | Not Active | Active | 15 |
| O=C1CC(Sc2nnc(-c3ccccc3O)o2)C(=O)N1c1ccc(Br)cc1 (stereo not drawn) | 15 | Active | Not Active | Unstable | inactive | Active | Active | Active | Not Active | Active | 3.7 | 27 | Not Active | Not Active | Active | 3.9 |
